# Test results reported in PMC5269458 (Metallomics : integrated biometal science, 2017).
# Like-named read-outs stand apart in the source and are kept apart here. Marks after values point to notes of the source that are not given here.
# Columns and labels:
# [1] = tested on: wild-type C. neoformans H99; assay: Growth inhibition; type: cell-based, Cryptococcus neoformans; conditions: for growth compared to no treatment at 48 h: 100 μM compound, no supplemental Cu; for effect of supplemental Cu on the growth inhibition by the compound: 1 mM Cu, high compound concentration (100 μM; CQ 50 μM)
# [2] = constant in fitting model, universal buffer pH 7.4 with 5% DMSO; cited from earlier work
# [3] = tested on: C. neoformans wild type, H99 cells; type: cell-based, Cryptococcus neoformans; conditions: SC medium
# [4] = Calcein competition assay for Cu; type: binding; conditions: 100 μM compound; HEPES pH 7.4 and SC medium pH 4.5
# Stoichiometry with Cu = type: binding; conditions: 5% DMSO in universal buffer, pH 7.4, anaerobic
# In short: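 Ligand–Cu mixtures were made in 5% DMSO in Britton–Robinson universal buffer, pH 7.4. Total metal plus ligand concentration was held constant while the Cu mole fraction was varied from 0.1 to 1.0, and samples were read by UV-vis. Ligand stocks were 100 mM in DMSO. For Cu(I), the buffer (0.04 M […], H3PO4, CH3CO2H) was deoxygenated, samples were prepared and measured anaerobically in a glove box, and stock concentration was set by BCA titration at 562 nm.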
# Conditional Cu [5] = type: binding
# Conditional Cu [6] = type: binding; remark: listed apart in the source
# WT C. neoformans = assay: Fungicidal assay; type: cell-based, Cryptococcus neoformans; conditions: 24 h in liquid culture, PyS 3 μM
# [7] = tested on: ctr1Δctr4Δ mutant strain of C. neoformans; assay: Growth recovery of Cu-import deficient mutant in YPEG medium; type: cell-based, Cryptococcus neoformans; conditions: YPEG medium without supplemental Cu, micromolar compound, 48 h
# [8] = no supplemental Cu ([Cu] 0 mM), SC medium, 30 °C, 48 h
# [9] = negative log of free [Cu] at pH 7.4, total ligand 10 μM, total Cu 1 μM
smiles,measurement,setting,value
"Cc1cc(-c2ccc(S(=O)(=O)O)cc2)c2ccc3c(-c4ccc(S(=O)(=O)O)cc4)cc(C)nc3c2n1 [BCS, bathocuproine disulfonic acid]",Minimum inhibitory concentration (MIC),[1]; [8],higher than 100 μM
"[SH-].[SH-].[S]=[Mo]=[S] [TTM, tetrathiomolybdate]",growth compared to no treatment at 48 h,[1]; SC medium,decrease in growth
same,effect of supplemental Cu on the growth inhibition by the compound,[1],reversed
same,Minimum inhibitory concentration (MIC),[1]; [8],higher than 100 μM
O=C(O)c1cc(-c2cc(C(=O)O)c3ccccc3n2)nc2ccccc12.O=C(O)c1cc(-c2cc(C(=O)O)c3ccccc3n2)nc2ccccc12.[Cu+] [[Cu^I(BCA)2]^3−],Log K,[2],17.7[45]
"Cc1occc(=S)c1O [ThM, thiomaltol]","cell-associated Cu, Fe and Zn content","[3]; 10 μM ligand alone, 1 h",Metal accumulation did not occur
same,"cell-associated Cu, Fe and Zn content","[3]; 10 μM ligand co-incubated with 10 μM CuSO4, 1 h","hyper accumulation of Cu, Zn, and Fe"
same,competition with calcein for Cu(II),[4],able to compete effectively for Cu(II) at both pH values
same,stoichiometry with Cu(I),Stoichiometry with Cu,Bis complexes
same,effect of added Ag(I) on MIC,"[1]; 10 μM supplemental Ag(I), 48 h",no effect
same,effect of added Cu(II) on MIC,"[1]; 10 μM supplemental Cu(II), 48 h",significant decrease
same,effect of added Fe(III) on MIC,"[1]; 10 μM supplemental Fe(III), 48 h",did not significantly affect
same,effect of added Zn(II) on MIC,"[1]; 10 μM supplemental Zn(II), 48 h",did not significantly affect
same,Minimum inhibitory concentration (MIC),[1]; [8],>100 µM
same,MIC in the presence of added Cu,"[1]; range over low (10 μM) and high (1 mM) supplemental Cu, SC medium, 48 h",6 to 25 µM
same,Minimum inhibitory concentration (MIC),"[1]; supplemental [Cu] 0.01 mM (CuSO4), SC medium, 30 °C, 48 h",6 µM
same,Minimum inhibitory concentration (MIC),"[1]; supplemental [Cu] 1 mM (CuSO4), SC medium, 30 °C, 48 h",25 µM
same,Cu(II) log KML2,"Conditional Cu [5]; conditional, universal buffer pH 7.4, competition with PAR",≥20 ^b
same,pCu(II),Conditional Cu [5]; [9],≥15
same,Cu(I) log KML2,"Conditional Cu [6]; conditional, universal buffer pH 7.4, competition with BCA",16.4 ± 0.1
same,pCu(I),Conditional Cu [6]; [9],12.2
same,fungicidal or fungistatic activity (CFU),"WT C. neoformans; with 10 μM CuSO4, ThM above 6 μM",fungicidal
same,fungicidal or fungistatic activity (CFU),"WT C. neoformans; without Cu, ThM 100 μM",fungistatic
same,restoration of growth of ctr1Δctr4Δ mutant,[7],restored to near wild type levels
"CCN(CC)C(=S)SSC(=S)N(CC)CC [DSF, disulfiram]",MIC,"[1]; Cryptococcus neoformans, 48 h, read-out: Minimum inhibitory concentration (MIC), supplemental [Cu] 1 mM (CuSO4), SC medium, 30 °C, 48 h",6 µM
same,restoration of growth of ctr1Δctr4Δ mutant,[7],restored to near wild type levels
O=C(O)c1ccc(-n2nc(-c3ccccc3O)nc2-c2ccccc2O)cc1 [deferasirox],growth compared to no treatment at 48 h,[1]; SC medium,decrease in growth
same,effect of supplemental Cu on the growth inhibition by the compound,[1],reversed
"O=C(N/N=C/c1ccccc1O)c1ccncc1 [SIH, salicylaldehyde isonicotinoyl hydrazine]",Minimum inhibitory concentration (MIC),[1]; [8],higher than 100 μM
same,growth with compound in combination with Cu,"[1]; with 1 mM Cu, SC medium, 48 h",inhibited growth slightly
